Test results from ChEMBL document CHEMBL3792364, “Identification and biological activity of 6-alkyl-substituted 3-methyl-pyridine-2-carbonyl amino dimethyl-benzoic acid EP4 antagonists” (Bioorg Med Chem Lett, 2016).
Converted amounts (≈) assume the structure as drawn. The source made the active and inactive calls. The rule behind the calls is not given here.

Assays:
[1] = biological target: T1, Prostaglandin E2 receptor EP4 subtype (Homo sapiens, UniProt P35408); test: Antagonist activity against EP4 in human whole blood assessed as reversal of PGE2-mediated suppression of LPS-induced TNF-alpha production preincubated for 30 mins followed by LPS stimulation measured after 20 to 24 hrs by enzyme immunoassay; assay type: tissue-based
In short: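 Pooled blood from donors free of NSAIDs or celecoxib for 48 h and of glucocorticoids for 2 weeks. Blood pretreated 30 min at 37 °C, 5% CO2 with compound in DMSO (7-point curve, triplicate). LPS […] ± 10 nM PGE2 (final) added, then incubated 20–24 h. Plasma TNFα read at A450-A650. IC50 from sigmoidal nonlinear fit; geometric mean of independent runs.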

[2] = biological target: T1, Prostaglandin E2 receptor EP4 subtype; test: Antagonist activity against human EP4 expressed in HEK293 cells assessed as inhibition of PGE2-stimulated production of cAMP incubated for 20 mins by HTRF assay; assay type: functional, cell-based
[3] = Aqueous solubility of compound at pH 6 at 2 mM after 20 hrs by HPLC; assay type: physicochemical; details: aqueous medium
In short: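 Samples in DMSO dried 12 h, then redissolved at pH 6 at a 2 mM target concentration. Stirred 20 h, filtered through 0.7 µm GF filter. Filtrate concentration measured by HPLC against a DMSO standard curve.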

[4] = biological target: Prostaglandin F2-alpha receptor (Homo sapiens) (UniProt P43088); test: Inhibition of prostaglandin FP receptor (unknown origin) at 10 uM
In short: (§1)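 Off-target selectivity panel covering 13 receptors, four ion channels, one transporter and one enzyme, plus prostanoid DP1, FP, IP and TP receptors and COX-1/2. Test concentration 10 µM.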

[5] = biological target: Thromboxane A2 receptor (Homo sapiens) (UniProt P21731); test: Inhibition of prostaglandin TP receptor (unknown origin) at 10 uM; in short: as §1
[6] = Oral bioavailability in rat at 5 mg/kg; assay type: ADME, organism-based; details: in vivo
[7] = Half life in rat at 5 mg/kg, po; assay type: ADME, organism-based; details: in vivo
In short: (§2)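 Rat and dog given single iv dose of 1 mg/kg and oral dose of 5 mg/kg. Oral AUC, Cmax and half-life and iv clearance were derived from plasma levels.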

[8] = biological target: Acetylcholinesterase (Homo sapiens) (UniProt P22303); test: Inhibition of human acetylcholinesterase at 10 uM
[9] = Volume of distribution at steady state in rat at 1 mg/kg, iv or 5 mg/kg, po; assay type: ADME, organism-based; details: in vivo, read-out: Vdss
[10] = biological target: Prostacyclin receptor (Homo sapiens) (UniProt P43119); test: Inhibition of prostaglandin IP receptor (unknown origin) at 10 uM; in short: as §1
[11] = biological target: D(1A) dopamine receptor (Homo sapiens) (UniProt P21728); test: Inhibition of human dopamine D1 receptor at 10 uM; in short: as §1
[12] = biological target: Sodium-dependent noradrenaline transporter (Homo sapiens) (UniProt P23975); test: Inhibition of human norepinephrine transporter at 10 uM
[13] = Cmax in rat at 5 mg/kg, po; assay type: ADME, organism-based; parameters: dose 5 mg/kg, route oral; details: in vivo; in short: as §2
Cytochrome P450 2D6 [14] = biological target: T2, Cytochrome P450 2D6 (Homo sapiens, UniProt P10635); test: Inhibition of CYP2D6 (unknown origin) at 10 uM; assay type: ADME
In short: (§3)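 Inhibition of CYP1A2, 2B6, 2C19, 2C8, 2C9, 2D6 and 3A4 tested in vitro at concentrations up to 10 µM.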

[15] = AUC in dog at 5 mg/kg, po; assay type: ADME, organism-based, Canis lupus familiaris; details: in vivo; in short: as §2
Cytochrome P450 1A2 [16] = biological target: T3, Cytochrome P450 1A2 (Homo sapiens, UniProt P05177); test: Inhibition of CYP1A2 (unknown origin) at 10 uM; assay type: ADME; in short: as §3
[17] = biological target: Adrenergic receptor alpha-2 (Rattus norvegicus) (UniProt P22086+P19328+P22909); test: Inhibition of rat adrenergic alpha2 receptor at 10 uM; in short: as §1
[18] = biological target: Beta-1 adrenergic receptor (Homo sapiens) (UniProt P08588); test: Inhibition of human adrenergic beta1 receptor at 10 uM; in short: as §1
Cytochrome P450 3A4 [19] = biological target: T4, Cytochrome P450 3A4 (Homo sapiens, UniProt P08684); test: Inhibition of CYP3A4 (unknown origin); assay type: ADME; in short: as §3
[20] = AUC in rat at 5 mg/kg, po; assay type: ADME, organism-based; details: in vivo; in short: as §2
Cytochrome P450 2C9 [21] = biological target: T5, Cytochrome P450 2C9 (Homo sapiens, UniProt P11712); test: Inhibition of CYP2C9 (unknown origin); assay type: ADME; in short: as §3
Cytochrome P450 2C19 [22] = biological target: T6, Cytochrome P450 2C19 (Homo sapiens, UniProt P33261); test: Inhibition of CYP2C19 (unknown origin); assay type: ADME; in short: as §3
[23] = Half life in dog at 5 mg/kg, po; assay type: ADME, organism-based, Canis lupus familiaris; details: in vivo; in short: as §2
Cytochrome P450 2C9 [24] = biological target: T5, Cytochrome P450 2C9; test: Inhibition of CYP2C9 (unknown origin) at 10 uM; assay type: ADME; in short: as §3
[25] = biological target: L-type calcium channel dihydropyridine binding site (Homo sapiens, UniProt O60840+Q01668+Q13698+Q13936); test: Inhibition of L-type calcium channel dihydropyridine binding site (unknown origin) at 10 uM; assay type: protein assay; in short: as §1
[26] = biological target: D(2) dopamine receptor (Homo sapiens) (UniProt P14416); test: Inhibition of human dopamine D2 short receptor at 10 uM; in short: as §1
[27] = Oral bioavailability in dog at 5 mg/kg; assay type: ADME, organism-based, Canis lupus familiaris; details: in vivo
[28] = biological target: Prostaglandin G/H synthase 2 (Homo sapiens) (UniProt P35354); test: Inhibition of COX2 (unknown origin) at 10 uM; in short: as §1
Cytochrome P450 2C8 [29] = biological target: T7, Cytochrome P450 2C8 (Homo sapiens, UniProt P10632); test: Inhibition of CYP2C8 (unknown origin) at 10 uM; assay type: ADME; in short: as §3
Cytochrome P450 2C19 [30] = biological target: T6, Cytochrome P450 2C19; test: Inhibition of CYP2C19 (unknown origin) at 10 uM; assay type: ADME; in short: as §3
[31] = biological target: Adrenergic receptor alpha-1 (Rattus norvegicus) (UniProt P15823+P23944+P43140); test: Inhibition of rat adrenergic alpha1 receptor at 10 uM; in short: as §1
Cytochrome P450 1A2 [32] = biological target: T3, Cytochrome P450 1A2; test: Inhibition of CYP1A2 (unknown origin); assay type: ADME; in short: as §3
Cytochrome P450 2D6 [33] = biological target: T2, Cytochrome P450 2D6; test: Inhibition of CYP2D6 (unknown origin); assay type: ADME; in short: as §3
[34] = biological target: Beta-2 adrenergic receptor (Homo sapiens) (UniProt P07550); test: Inhibition of human adrenergic beta2 receptor at 10 uM; in short: as §1
[35] = biological target: Prostaglandin D2 receptor (Homo sapiens) (UniProt Q13258); test: Inhibition of prostaglandin DP1 receptor (unknown origin) at 10 uM; in short: as §1
[36] = biological target: Histamine H1 receptor (Homo sapiens) (UniProt P35367); test: Inhibition of human histamine H1 receptor at 10 uM; in short: as §1
Rattus norvegicus [37] = test: Antiinflammatory activity in rat adjuvant induced arthritis model assessed as suppression of Mycobacterium tuberculosis H37 RA induced paw swelling at 30 mg/kg measured from day 11 to 15 relative to vehicle control; assay type: functional, organism-based
In short: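 Rat adjuvant-induced arthritis: paw widths measured, then 0.25 mg adjuvant (Mycobacterium tuberculosis H37 RA) in 100 µl mineral oil given intradermally at tail base (day 0). On day 11, width of both paws was re-measured as percent change from day 0, and rats were randomized on this and body weight before dosing. Rats were euthanized day 15 without further dosing and paw width measured.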

[38] = biological target: L-type calcium channel verapamil binding site (Homo sapiens, UniProt O60840+Q01668+Q13698+Q13936); test: Inhibition of L-type calcium channel verapamil binding site (unknown origin) at 10 uM; assay type: protein assay; in short: as §1
Cytochrome P450 2B6 [39] = biological target: T8, Cytochrome P450 2B6 (Homo sapiens, UniProt P20813); test: Inhibition of CYP2B6 (unknown origin); assay type: ADME; in short: as §3
[40] = Volume of distribution at steady state in dog at 1 mg/kg, iv or 5 mg/kg, po; assay type: ADME, organism-based, Canis lupus familiaris; details: in vivo, read-out: Vdss
[41] = Clearance in dog at 1 mg/kg, iv; assay type: ADME, organism-based, Canis lupus familiaris; details: in vivo; in short: as §2
[42] = biological target: Prostaglandin G/H synthase 1 (Homo sapiens) (UniProt P23219); test: Inhibition of COX1 (unknown origin) at 10 uM; in short: as §1
[43] = biological target: Muscarinic acetylcholine receptor M3 (Homo sapiens) (UniProt P20309); test: Inhibition of human muscarinic M3 receptor at 10 uM; in short: as §1
Cytochrome P450 2C8 [44] = biological target: T7, Cytochrome P450 2C8; test: Inhibition of CYP2C8 (unknown origin); assay type: ADME; in short: as §3
[45] = biological target: L-type calcium channel diltiazem binding site (Homo sapiens, UniProt O60840+Q01668+Q13698+Q13936); test: Inhibition of L-type calcium channel diltiazem binding site (unknown origin) at 10 uM; assay type: protein assay; in short: as §1
Rattus norvegicus [46] = test: Antiinflammatory activity in orally dosed rat MIA model assessed as inhibition of differential weight bearing measured 30 mins post dose by incapacitance test; assay type: functional, organism-based
In short: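 MIA 0.3 mg in 50 µL saline injected into right knee and saline into left knee of rats on day 0. Day 12: randomized, single oral dose in 10% acacia in water plus 0.05% antifoam at 0.3–10 mg/kg, with diclofenac 5 mg/kg. Hind-limb weight distribution measured by incapacitance tester 30 min post dose. n = 5/group, Dunnett's test versus vehicle.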

[47] = biological target: Mu-type opioid receptor (Homo sapiens) (UniProt P35372); test: Inhibition of human Mu-type opioid receptor 10 uM; in short: as §1
[48] = Cmax in dog at 5 mg/kg, po; assay type: ADME, organism-based, Canis lupus familiaris; parameters: dose 5 mg/kg, route oral; details: in vivo; in short: as §2
Cytochrome P450 2B6 [49] = biological target: T8, Cytochrome P450 2B6; test: Inhibition of CYP2B6 (unknown origin) at 10 uM; assay type: ADME; in short: as §3
[50] = biological target: Muscarinic acetylcholine receptor M2 (Homo sapiens) (UniProt P08172); test: Inhibition of human muscarinic M2 receptor at 10 uM; in short: as §1
[51] = biological target: Voltage-gated inwardly rectifying potassium channel KCNH2 (Homo sapiens, UniProt Q12809); test: Inhibition of human ERG up to 100 uM by [H3]-astemizole binding assay
In short: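 hERG activity measured as displacement of [3H]-astemizole binding, compound tested up to 100 µM.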

[52] = Clearance in rat at 1 mg/kg, iv; assay type: ADME, organism-based; details: in vivo; in short: as §2
Cytochrome P450 3A4 [53] = biological target: T4, Cytochrome P450 3A4; test: Inhibition of CYP3A4 (unknown origin) at 10 uM; assay type: ADME; in short: as §3

T6 sequence (P33261 whole entry): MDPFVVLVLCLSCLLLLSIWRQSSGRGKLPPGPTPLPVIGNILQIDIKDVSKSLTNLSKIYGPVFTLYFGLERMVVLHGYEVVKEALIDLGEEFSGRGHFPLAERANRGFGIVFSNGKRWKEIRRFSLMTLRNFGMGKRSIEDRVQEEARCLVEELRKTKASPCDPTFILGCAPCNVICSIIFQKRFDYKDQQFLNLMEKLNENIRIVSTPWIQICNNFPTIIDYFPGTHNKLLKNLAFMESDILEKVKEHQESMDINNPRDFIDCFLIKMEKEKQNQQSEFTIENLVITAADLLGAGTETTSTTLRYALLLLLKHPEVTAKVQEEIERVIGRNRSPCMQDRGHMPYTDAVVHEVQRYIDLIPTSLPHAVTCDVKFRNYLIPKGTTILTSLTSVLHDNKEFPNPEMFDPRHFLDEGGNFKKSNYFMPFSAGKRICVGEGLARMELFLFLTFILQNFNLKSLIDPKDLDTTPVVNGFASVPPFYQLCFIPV
T8 sequence (P20813 whole entry): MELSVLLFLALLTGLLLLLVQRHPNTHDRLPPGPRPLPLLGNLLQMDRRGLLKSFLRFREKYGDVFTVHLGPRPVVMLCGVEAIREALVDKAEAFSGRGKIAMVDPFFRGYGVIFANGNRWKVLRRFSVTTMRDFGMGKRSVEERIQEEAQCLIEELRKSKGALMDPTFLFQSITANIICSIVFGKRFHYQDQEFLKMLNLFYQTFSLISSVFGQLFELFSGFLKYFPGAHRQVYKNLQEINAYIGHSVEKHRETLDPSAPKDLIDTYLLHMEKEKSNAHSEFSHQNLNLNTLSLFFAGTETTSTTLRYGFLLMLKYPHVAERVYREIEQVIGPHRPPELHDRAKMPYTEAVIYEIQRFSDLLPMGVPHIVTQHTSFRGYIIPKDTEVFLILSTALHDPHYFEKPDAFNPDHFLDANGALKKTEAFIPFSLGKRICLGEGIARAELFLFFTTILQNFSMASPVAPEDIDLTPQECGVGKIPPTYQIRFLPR
T5 sequence (P11712 whole entry): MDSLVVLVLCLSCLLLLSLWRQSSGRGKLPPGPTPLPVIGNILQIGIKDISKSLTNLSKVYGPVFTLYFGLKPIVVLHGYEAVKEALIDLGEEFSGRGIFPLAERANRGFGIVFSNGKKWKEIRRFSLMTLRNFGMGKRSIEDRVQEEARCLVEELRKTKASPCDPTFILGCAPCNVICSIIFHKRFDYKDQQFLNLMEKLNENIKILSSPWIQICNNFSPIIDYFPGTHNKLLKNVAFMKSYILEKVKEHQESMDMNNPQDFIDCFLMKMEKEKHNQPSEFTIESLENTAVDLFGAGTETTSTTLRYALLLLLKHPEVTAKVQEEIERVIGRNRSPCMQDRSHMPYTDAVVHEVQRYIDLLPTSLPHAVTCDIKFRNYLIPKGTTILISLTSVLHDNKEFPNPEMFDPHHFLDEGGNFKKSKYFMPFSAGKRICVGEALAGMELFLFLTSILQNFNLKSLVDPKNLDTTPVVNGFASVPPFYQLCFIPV
T2 sequence (P10635 whole entry): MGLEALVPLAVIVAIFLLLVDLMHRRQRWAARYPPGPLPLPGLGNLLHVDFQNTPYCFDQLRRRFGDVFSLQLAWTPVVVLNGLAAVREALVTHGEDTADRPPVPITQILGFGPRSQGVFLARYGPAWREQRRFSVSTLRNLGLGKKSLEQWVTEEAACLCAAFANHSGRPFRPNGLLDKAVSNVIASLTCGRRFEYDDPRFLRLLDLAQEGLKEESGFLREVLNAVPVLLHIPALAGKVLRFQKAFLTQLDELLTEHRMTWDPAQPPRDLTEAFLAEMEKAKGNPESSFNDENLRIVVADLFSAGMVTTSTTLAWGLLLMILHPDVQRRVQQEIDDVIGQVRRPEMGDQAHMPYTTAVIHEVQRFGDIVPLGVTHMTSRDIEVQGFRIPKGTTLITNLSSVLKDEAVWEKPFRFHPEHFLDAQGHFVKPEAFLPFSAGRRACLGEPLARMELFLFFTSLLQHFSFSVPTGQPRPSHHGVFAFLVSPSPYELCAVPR
T1 sequence (P35408 whole entry): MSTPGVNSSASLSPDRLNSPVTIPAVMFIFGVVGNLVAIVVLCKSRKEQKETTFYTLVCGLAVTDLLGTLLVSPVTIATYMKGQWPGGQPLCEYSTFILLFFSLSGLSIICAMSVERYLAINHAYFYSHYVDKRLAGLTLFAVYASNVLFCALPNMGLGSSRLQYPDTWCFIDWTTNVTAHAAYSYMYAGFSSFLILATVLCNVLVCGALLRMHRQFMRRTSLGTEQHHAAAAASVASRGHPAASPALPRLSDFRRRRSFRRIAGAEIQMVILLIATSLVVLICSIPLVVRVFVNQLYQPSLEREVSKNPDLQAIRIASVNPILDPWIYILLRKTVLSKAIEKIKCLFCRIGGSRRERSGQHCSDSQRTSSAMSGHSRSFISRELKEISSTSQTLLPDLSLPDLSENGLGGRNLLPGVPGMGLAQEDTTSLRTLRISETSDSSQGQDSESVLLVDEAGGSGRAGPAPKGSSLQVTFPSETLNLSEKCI
T3 sequence (P05177 whole entry): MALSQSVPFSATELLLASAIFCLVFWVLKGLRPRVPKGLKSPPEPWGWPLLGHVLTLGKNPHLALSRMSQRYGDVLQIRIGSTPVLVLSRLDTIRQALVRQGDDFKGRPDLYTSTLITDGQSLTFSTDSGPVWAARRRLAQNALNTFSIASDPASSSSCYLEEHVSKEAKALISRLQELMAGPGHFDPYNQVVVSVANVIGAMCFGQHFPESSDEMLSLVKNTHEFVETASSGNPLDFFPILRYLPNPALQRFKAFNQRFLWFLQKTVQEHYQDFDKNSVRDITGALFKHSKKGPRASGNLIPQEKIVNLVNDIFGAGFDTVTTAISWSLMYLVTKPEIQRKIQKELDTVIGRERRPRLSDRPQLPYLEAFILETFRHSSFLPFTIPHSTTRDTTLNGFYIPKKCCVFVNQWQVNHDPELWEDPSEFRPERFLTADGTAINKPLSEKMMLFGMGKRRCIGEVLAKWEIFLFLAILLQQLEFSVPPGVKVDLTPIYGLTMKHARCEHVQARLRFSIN
T4 sequence (P08684 whole entry): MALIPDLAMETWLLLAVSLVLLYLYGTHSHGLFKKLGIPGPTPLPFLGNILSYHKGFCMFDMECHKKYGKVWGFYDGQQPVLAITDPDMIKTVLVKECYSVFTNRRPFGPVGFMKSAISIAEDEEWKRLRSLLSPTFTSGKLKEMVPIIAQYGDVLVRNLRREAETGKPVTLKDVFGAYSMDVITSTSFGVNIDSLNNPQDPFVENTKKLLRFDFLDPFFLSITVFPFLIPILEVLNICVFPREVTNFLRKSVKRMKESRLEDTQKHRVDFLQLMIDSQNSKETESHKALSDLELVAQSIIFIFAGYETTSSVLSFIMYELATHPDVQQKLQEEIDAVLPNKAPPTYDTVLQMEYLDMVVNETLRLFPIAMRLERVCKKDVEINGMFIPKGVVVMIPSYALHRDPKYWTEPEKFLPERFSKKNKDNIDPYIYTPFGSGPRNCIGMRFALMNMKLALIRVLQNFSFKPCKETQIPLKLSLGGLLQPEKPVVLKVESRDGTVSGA
T7 sequence (P10632 whole entry): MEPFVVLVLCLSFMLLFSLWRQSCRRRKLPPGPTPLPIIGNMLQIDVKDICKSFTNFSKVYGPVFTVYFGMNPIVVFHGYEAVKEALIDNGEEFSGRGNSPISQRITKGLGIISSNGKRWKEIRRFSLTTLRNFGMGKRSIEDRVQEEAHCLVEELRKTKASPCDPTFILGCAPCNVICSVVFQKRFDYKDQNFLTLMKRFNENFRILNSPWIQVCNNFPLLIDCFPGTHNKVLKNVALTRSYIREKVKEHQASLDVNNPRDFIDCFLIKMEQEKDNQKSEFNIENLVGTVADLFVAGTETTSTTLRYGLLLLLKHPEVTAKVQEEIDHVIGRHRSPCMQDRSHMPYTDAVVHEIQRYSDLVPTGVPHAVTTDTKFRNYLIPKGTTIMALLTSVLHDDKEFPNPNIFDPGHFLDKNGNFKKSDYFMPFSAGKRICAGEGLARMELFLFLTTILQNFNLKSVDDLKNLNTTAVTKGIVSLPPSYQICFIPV
Prostaglandin G/H synthase 2 (Homo sapiens), sequence (P35354 whole entry): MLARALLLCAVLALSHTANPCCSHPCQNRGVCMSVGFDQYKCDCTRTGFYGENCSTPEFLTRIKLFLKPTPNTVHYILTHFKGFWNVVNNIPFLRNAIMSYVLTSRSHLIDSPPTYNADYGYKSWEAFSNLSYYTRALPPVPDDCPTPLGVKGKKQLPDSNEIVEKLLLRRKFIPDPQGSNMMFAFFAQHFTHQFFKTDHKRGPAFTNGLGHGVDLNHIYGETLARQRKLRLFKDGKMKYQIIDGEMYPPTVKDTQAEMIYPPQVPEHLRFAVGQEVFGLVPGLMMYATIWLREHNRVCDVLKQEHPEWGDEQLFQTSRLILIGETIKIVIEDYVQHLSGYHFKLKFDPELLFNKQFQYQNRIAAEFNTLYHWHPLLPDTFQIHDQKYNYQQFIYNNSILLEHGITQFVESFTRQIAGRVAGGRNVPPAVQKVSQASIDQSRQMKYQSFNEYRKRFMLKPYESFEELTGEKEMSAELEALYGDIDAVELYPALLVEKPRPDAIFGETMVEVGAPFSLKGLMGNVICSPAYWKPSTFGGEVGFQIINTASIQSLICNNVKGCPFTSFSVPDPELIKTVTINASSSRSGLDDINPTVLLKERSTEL
Prostaglandin D2 receptor (Homo sapiens), sequence (Q13258 whole entry): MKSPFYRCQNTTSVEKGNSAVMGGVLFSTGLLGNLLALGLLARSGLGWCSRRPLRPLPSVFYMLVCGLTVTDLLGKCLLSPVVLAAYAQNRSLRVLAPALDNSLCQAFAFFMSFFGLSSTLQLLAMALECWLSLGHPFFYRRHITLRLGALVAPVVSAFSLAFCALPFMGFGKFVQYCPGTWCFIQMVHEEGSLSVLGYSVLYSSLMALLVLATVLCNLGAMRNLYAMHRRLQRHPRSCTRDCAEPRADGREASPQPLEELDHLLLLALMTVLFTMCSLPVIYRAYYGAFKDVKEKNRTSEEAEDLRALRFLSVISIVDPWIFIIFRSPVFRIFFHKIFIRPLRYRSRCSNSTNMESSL

Cc1ccc(N2CCC(O)CC2)nc1C(=O)Nc1c(C)ccc(C(=O)O)c1C
IC50 [1]: 1.45 µM
IC50 [2]: 0.0195 µM
solubility at 20 h, 2000 µM [3]: 784 µg/mL (≈ 2040 µM)

Cc1ccc(N2CCC(O)CC2)nc1C(=O)Nc1c(C)cc(C(=O)O)cc1C
inhibition [4]: inactive
inhibition [5]: inactive
bioavailability [6]: 34%
half-life [7]: 5.1 h
inhibition [8]: 7%
Vd [9]: 0.34 L/kg
inhibition [10]: inactive
inhibition [11]: 14%
inhibition [12]: 7%
Cmax [13]: 3100 ng/mL
inhibition (INH) (Cytochrome P450 2D6 [14]): Not Active
AUC [15]: 6320 ng·h/mL
inhibition (INH) (Cytochrome P450 1A2 [16]): Not Active
inhibition [17]: -4%
inhibition [18]: 3%
IC50 (Cytochrome P450 3A4 [19]): > 10 µM
AUC [20]: 9670 ng·h/mL
IC50 (Cytochrome P450 2C9 [21]): > 10 µM
IC50 (Cytochrome P450 2C19 [22]): > 10 µM
half-life [23]: 5.1 h
inhibition (INH) (Cytochrome P450 2C9 [24]): Not Active
inhibition at 10 µM [25]: -39%
inhibition [26]: 5%
bioavailability [27]: 75%
inhibition [28]: inactive
inhibition (INH) (Cytochrome P450 2C8 [29]): Not Active
inhibition (INH) (Cytochrome P450 2C19 [30]): Not Active
inhibition [31]: -8%
IC50 (Cytochrome P450 1A2 [32]): > 10 µM
IC50 (Cytochrome P450 2D6 [33]): > 10 µM
solubility at 20 h, 2000 µM [3]: 762 µg/mL (≈ 1990 µM)
inhibition [34]: -2%
inhibition [35]: inactive
inhibition [36]: -3%
Activity (Rattus norvegicus [37]): Active
inhibition at 10 µM [38]: 1%
IC50 (Cytochrome P450 2B6 [39]): > 10 µM
Vd [40]: 1.73 L/kg
clearance [41]: 10 mL/min/kg
inhibition [42]: inactive
inhibition [43]: 0%
IC50 (Cytochrome P450 2C8 [44]): > 10 µM
inhibition at 10 µM [45]: -23%
Activity (Rattus norvegicus [46]): Dose-dependent effect
inhibition [47]: -8%
Cmax [48]: 1870 ng/mL
inhibition (INH) (Cytochrome P450 2B6 [49]): Not Active
inhibition [50]: 6%
inhibition (INH) [51]: Not Active
clearance [52]: 3 mL/min/kg
inhibition (INH) (Cytochrome P450 3A4 [53]): Not Active
